≈ marks a conversion by molar mass, not a printed value.
What was measured:
[1] = tested on: Mycobacterium tuberculosis; test: Antitubercular activity against Mycobacterium tuberculosis H37Rv after 21 days by broth dilution assay; assay type: functional; conditions: 504 h
Outline: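 H37Rv frozen stock in Middlebrook 7H9 broth with 10% albumin-dextrose-catalase and 0.2% glycerol, thawed and diluted to 10⁵ cfu mL⁻¹. Compounds dissolved in DMSO, diluted in broth (final DMSO 1.3%). U-tubes inoculated, incubated 37 °C for 21 days. Growth scored visually against drug-free and inoculum-free controls and isoniazid. MIC = lowest concentration inhibiting […] of starting population.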

[2] = tested on: Bacillus subtilis; test: Antimicrobial activity against Bacillus subtilis ATCC 60511 after 24 hrs by broth microdilution method; assay type: functional; conditions: ATCC 60511, 24 h
Outline: (§1)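 Broth microdilution in tubes. Compounds were dissolved at 10 mg in 1 mL DMSO and diluted in Mueller-Hinton Broth for bacteria or Sabouraud Liquid Medium for yeasts and A. niger. Final concentrations were 1–500 µg/mL (1, 2, 4, 8, 16, 31.25, 62.5, 125, 250, 500), with DMSO at most 1% v/v. Inoculum was 10^5 cfu/mL, incubated at 37 °C for 24 h. MIC was the lowest concentration giving complete growth inhibition. Media and media-plus-DMSO served as growth controls.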

[3] = tested on: Klebsiella pneumoniae; test: Antimicrobial activity against Klebsiella pneumoniae ATCC 10031 after 24 hrs by broth microdilution method; assay type: functional; conditions: ATCC 10031, 24 h; outline: as §1
[4] = tested on: Enterococcus faecalis; test: Antimicrobial activity against Streptococcus faecalis ATCC 14506 after 24 hrs by broth microdilution method; assay type: functional; conditions: ATCC 14506, 24 h; outline: as §1
[5] = tested on: Staphylococcus aureus; test: Antimicrobial activity against Staphylococcus aureus ATCC 11632 after 24 hrs by broth microdilution method; assay type: functional; conditions: ATCC 11632, 24 h; outline: as §1
[6] = tested on: Candida tropicalis; test: Antimicrobial activity against Candida tropicalis ATCC 1369 after 24 hrs by broth microdilution method; assay type: functional; conditions: ATCC 1369, 24 h; outline: as §1
[7] = tested on: Aspergillus niger; test: Antimicrobial activity against Aspergillus niger ATCC 6275 after 24 hrs by broth microdilution method; assay type: functional; conditions: ATCC 6275, 24 h; outline: as §1
[8] = tested on: Escherichia coli; test: Antimicrobial activity against Escherichia […] after 24 hrs by broth microdilution method; assay type: functional; outline: as §1
[9] = tested on: Pseudomonas aeruginosa; test: Antimicrobial activity against Pseudomonas aeruginosa ATCC 10145 after 24 hrs by broth microdilution method; assay type: functional; conditions: ATCC 10145, 24 h; outline: as §1
[10] = tested on: Saccharomyces cerevisiae; test: Antimicrobial activity against Saccharomyces cerevisiae ATCC 9763 after 24 hrs by broth microdilution method; assay type: functional; conditions: ATCC 9763, 24 h; outline: as §1
[11] = tested on: A549; test: Cytotoxicity against human A549 cell at 250 uM by MTT assay; assay type: cell-based; conditions: a549, 250 µM
Outline: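 A549 lung adenocarcinoma cells were grown with 10% and 0.2% FBS. Compounds were held as 10 mM DMSO stocks and diluted in culture medium; cells were treated at 250 µM. Viability was read by MTT reduction against untreated cells and a DMSO vehicle control. The work was done as two experiments, each with triplicate readings.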

Q: How did the MIC [1] turn out when C/C(=N/NC(=O)c1nc(C(C)C)cs1)c1ccc(C)cc1 was run?
A: 125 µg/mL (≈ 415 µM)

Q: What about the MIC [2] of the same molecule?
A: 250 µg/mL (≈ 829 µM)

Q: What about the MIC [3] of the same molecule?
A: 125 µg/mL (≈ 415 µM)

Q: What about the MIC [4] of the same molecule?
A: 125 µg/mL (≈ 415 µM)

Q: What about the MIC [5] of the same molecule?
A: 250 µg/mL (≈ 829 µM)

Q: And the MIC [6]?
A: 250 µg/mL (≈ 829 µM)

Q: What about the MIC [7] of the same molecule?
A: 500 µg/mL (≈ 1660 µM)

Q: What about the MIC [8] of the same molecule?
A: 250 µg/mL (≈ 829 µM)

Q: And the MIC [9]?
A: 250 µg/mL (≈ 829 µM)

Q: And the MIC [10]?
A: 125 µg/mL (≈ 415 µM)

Q: Which MIC [1] does the source give for C/C(=N/NC(=O)c1nc(C(C)C)cs1)c1ccc([N+](=O)[O-])cc1 here?
A: 125 µg/mL (≈ 376 µM)

Q: What about the MIC [2] of the same molecule?
A: 250 µg/mL (≈ 752 µM)

Q: What about the MIC [3] of the same molecule?
A: 250 µg/mL (≈ 752 µM)

Q: And the MIC [4]?
A: 250 µg/mL (≈ 752 µM)

Q: And the MIC [5]?
A: 250 µg/mL (≈ 752 µM)

Q: And the MIC [6]?
A: 125 µg/mL (≈ 376 µM)

Q: What about the MIC [7] of the same molecule?
A: 125 µg/mL (≈ 376 µM)

Q: What about the MIC [8] of the same molecule?
A: 250 µg/mL (≈ 752 µM)

Q: And the MIC [9]?
A: 250 µg/mL (≈ 752 µM)

Q: And the MIC [10]?
A: 500 µg/mL (≈ 1500 µM)

Q: For CC(=O)NNC(=O)c1nc(C(C)C)cs1, which MIC [1] is on record?
A: 125 µg/mL (≈ 550 µM)

Q: What about the MIC [2] of the same molecule?
A: 250 µg/mL (≈ 1100 µM)

Q: What about the MIC [3] of the same molecule?
A: 125 µg/mL (≈ 550 µM)

Q: And the MIC [4]?
A: 125 µg/mL (≈ 550 µM)

Q: And the MIC [5]?
A: 500 µg/mL (≈ 2200 µM)

Q: And the MIC [6]?
A: 125 µg/mL (≈ 550 µM)

Q: What about the MIC [7] of the same molecule?
A: 500 µg/mL (≈ 2200 µM)

Q: What about the MIC [8] of the same molecule?
A: 250 µg/mL (≈ 1100 µM)

Q: What about the MIC [9] of the same molecule?
A: 125 µg/mL (≈ 550 µM)

Q: And the MIC [10]?
A: 500 µg/mL (≈ 2200 µM)

Q: NNC(=O)c1ccncc1 [ISONIAZID] was tested. Which MIC [1] did it give?
A: 0.25 µg/mL (≈ 1.82 µM)

Q: Which MIC [1] does the source give for CC(C)c1csc(C(=O)N/N=C/c2cccc(Cl)c2Cl)n1 here?
A: 125 µg/mL (≈ 365 µM)

Q: What about the MIC [2] of the same molecule?
A: 31.2 µg/mL (≈ 91.3 µM)

Q: And the MIC [3]?
A: 31.2 µg/mL (≈ 91.3 µM)

Q: What about the MIC [4] of the same molecule?
A: 31.2 µg/mL (≈ 91.3 µM)

Q: What about the MIC [5] of the same molecule?
A: 250 µg/mL (≈ 730 µM)

Q: What about the MIC [6] of the same molecule?
A: 31.2 µg/mL (≈ 91.3 µM)

Q: What about the MIC [7] of the same molecule?
A: 125 µg/mL (≈ 365 µM)

Q: What about the MIC [8] of the same molecule?
A: 16 µg/mL (≈ 46.7 µM)

Q: What about the MIC [9] of the same molecule?
A: 31.2 µg/mL (≈ 91.3 µM)

Q: What about the MIC [10] of the same molecule?
A: 16 µg/mL (≈ 46.7 µM)

Q: How did the MIC [1] turn out when CC(=O)N1N=C(c2nc(C(C)C)cs2)OC1c1ccccc1 (stereo not drawn) was run?
A: 31.2 µg/mL (≈ 99.1 µM)

Q: And the MIC [2]?
A: 31.2 µg/mL (≈ 99.1 µM)

Q: What about the MIC [3] of the same molecule?
A: 62.5 µg/mL (≈ 198 µM)

Q: What about the MIC [4] of the same molecule?
A: 62.5 µg/mL (≈ 198 µM)

Q: And the MIC [5]?
A: 125 µg/mL (≈ 396 µM)

Q: And the MIC [6]?
A: 16 µg/mL (≈ 50.7 µM)

Q: What about the MIC [7] of the same molecule?
A: 16 µg/mL (≈ 50.7 µM)

Q: What about the MIC [8] of the same molecule?
A: 62.5 µg/mL (≈ 198 µM)

Q: What about the MIC [9] of the same molecule?
A: 16 µg/mL (≈ 50.7 µM)

Q: And the MIC [10]?
A: 31.2 µg/mL (≈ 99.1 µM)

Q: With CC(C)c1csc(C(=O)N/N=C/c2ccc(N(C)C)cc2)n1 as the molecule, how does the MIC [1] read?
A: 125 µg/mL (≈ 395 µM)

Q: What about the MIC [2] of the same molecule?
A: 125 µg/mL (≈ 395 µM)

Q: And the MIC [3]?
A: 125 µg/mL (≈ 395 µM)

Q: What about the MIC [4] of the same molecule?
A: 125 µg/mL (≈ 395 µM)

Q: And the MIC [5]?
A: 250 µg/mL (≈ 790 µM)

Q: What about the MIC [6] of the same molecule?
A: 125 µg/mL (≈ 395 µM)

Q: What about the MIC [7] of the same molecule?
A: 62.5 µg/mL (≈ 198 µM)

Q: And the MIC [8]?
A: 31.2 µg/mL (≈ 98.8 µM)

Q: What about the MIC [9] of the same molecule?
A: 31.2 µg/mL (≈ 98.8 µM)

Q: And the MIC [10]?
A: 250 µg/mL (≈ 790 µM)

Q: What does the source list for C/C(=N/NC(=O)c1nc(C(C)C)cs1)c1ccc(Br)cc1?
A: MIC [1]: 31.2 µg/mL (≈ 85.3 µM); MIC [2]: 125 µg/mL (≈ 341 µM); MIC [3]: 125 µg/mL (≈ 341 µM); MIC [4]: 250 µg/mL (≈ 683 µM); MIC [5]: 250 µg/mL (≈ 683 µM); MIC [6]: 125 µg/mL (≈ 341 µM); MIC [7]: 125 µg/mL (≈ 341 µM); MIC [8]: 250 µg/mL (≈ 683 µM); MIC [9]: 125 µg/mL (≈ 341 µM); MIC [10]: 31.2 µg/mL (≈ 85.3 µM)

Q: What does the source list for CC(C)c1csc(-c2nnc(S)o2)n1?
A: MIC [1]: 8 µg/mL (≈ 35.2 µM); MIC [2]: 16 µg/mL (≈ 70.4 µM); MIC [3]: 16 µg/mL (≈ 70.4 µM); MIC [4]: 31.2 µg/mL (≈ 137 µM); MIC [5]: 125 µg/mL (≈ 550 µM); MIC [6]: 16 µg/mL (≈ 70.4 µM); MIC [7]: 31.2 µg/mL (≈ 137 µM); MIC [8]: 31.2 µg/mL (≈ 137 µM); MIC [9]: 31.2 µg/mL (≈ 137 µM); MIC [10]: 31.2 µg/mL (≈ 137 µM)

Q: Which MIC [1] does the source give for CC(C)c1csc(C(=O)N/N=C/c2ccccc2)n1 here?
A: 250 µg/mL (≈ 915 µM)

Q: What about the MIC [2] of the same molecule?
A: 125 µg/mL (≈ 457 µM)

Q: And the MIC [3]?
A: 125 µg/mL (≈ 457 µM)

Q: What about the MIC [4] of the same molecule?
A: 125 µg/mL (≈ 457 µM)

Q: What about the MIC [5] of the same molecule?
A: 500 µg/mL (≈ 1830 µM)

Q: And the MIC [6]?
A: 62.5 µg/mL (≈ 229 µM)

Q: What about the MIC [7] of the same molecule?
A: 31.2 µg/mL (≈ 114 µM)

Q: What about the MIC [8] of the same molecule?
A: 31.2 µg/mL (≈ 114 µM)

Q: And the MIC [9]?
A: 16 µg/mL (≈ 58.5 µM)

Q: And the MIC [10]?
A: 62.5 µg/mL (≈ 229 µM)

Q: Which results are given for CC(=O)N1N=C(c2nc(C(C)C)cs2)OC1c1ccc(O)cc1 (stereo not drawn)?
A: Activity [11]: Active; MIC [1]: 31.2 µg/mL (≈ 94.3 µM); MIC [2]: 16 µg/mL (≈ 48.3 µM); MIC [3]: 31.2 µg/mL (≈ 94.3 µM); MIC [4]: 31.2 µg/mL (≈ 94.3 µM); MIC [5]: 125 µg/mL (≈ 377 µM); MIC [6]: 16 µg/mL (≈ 48.3 µM); MIC [7]: 16 µg/mL (≈ 48.3 µM); MIC [8]: 16 µg/mL (≈ 48.3 µM); MIC [9]: 31.2 µg/mL (≈ 94.3 µM); MIC [10]: 31.2 µg/mL (≈ 94.3 µM)

Q: For CC(=O)N1N=C(c2nc(C(C)C)cs2)OC1c1ccc(N(C)C)cc1 (stereo not drawn), which MIC [1] is on record?
A: 62.5 µg/mL (≈ 174 µM)

Q: What about the MIC [2] of the same molecule?
A: 31.2 µg/mL (≈ 87.2 µM)

Q: What about the MIC [3] of the same molecule?
A: 31.2 µg/mL (≈ 87.2 µM)

Q: And the MIC [4]?
A: 125 µg/mL (≈ 349 µM)

Q: And the MIC [5]?
A: 125 µg/mL (≈ 349 µM)

Q: What about the MIC [6] of the same molecule?
A: 31.2 µg/mL (≈ 87.2 µM)

Q: What about the MIC [7] of the same molecule?
A: 31.2 µg/mL (≈ 87.2 µM)

Q: What about the MIC [8] of the same molecule?
A: 16 µg/mL (≈ 44.6 µM)

Q: What about the MIC [9] of the same molecule?
A: 16 µg/mL (≈ 44.6 µM)

Q: And the MIC [10]?
A: 31.2 µg/mL (≈ 87.2 µM)

Q: How did the MIC [2] turn out when CCn1cc(C(=O)O)c(=O)c2cc(F)c(N3CCNCC3)cc21 [NORFLOXACIN] was run?
A: ≤ 1 µg/mL

Q: What about the MIC [3] of the same molecule?
A: ≤ 1 µg/mL

Q: What about the MIC [4] of the same molecule?
A: ≤ 5 µg/mL

Q: What about the MIC [5] of the same molecule?
A: ≤ 5 µg/mL

Q: What about the MIC [8] of the same molecule?
A: ≤ 1 µg/mL

Q: And the MIC [9]?
A: ≤ 5 µg/mL

Source: ChEMBL document CHEMBL1155277, “Synthesis of new 4-isopropylthiazole hydrazide analogs and some derived clubbed triazole, oxadiazole ring systems--a novel class of potential antibacterial, antifungal and antitubercular agents” (Eur J Med Chem, 2009)
